Experimental data taken from ChEMBL document CHEMBL3286131, “Design, synthesis and systematic evaluation of cytotoxic 3-heteroarylisoquinolinamines as topoisomerases inhibitors” (Eur J Med Chem, 2014).
Values joined by “and” are separate entries in the source; they are usually repeats but may differ in a detail not shown here. Identical values can stand only once.

Experiments:
[1] = biological target: DNA topoisomerase 2-alpha (Homo sapiens) (UniProt P11388); experiment: Inhibition of human DNA topoisomerase-2a-mediated relaxation of supercoiled DNA pBR322 at 20 uM after 4 hrs using ethidium bromide staining by agarose gel electrophoresis analysis
How it was run: (§1)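 Supercoiled pBR322 (200 ng) incubated with human topo IIα (1 unit) ± compound for 30 min at 30 °C. Buffer: 10 mM Tris-HCl pH 7.9, 50 mM NaCl, 50 mM KCl, 5 mM MgCl2, 1 mM EDTA, 1 mM ATP, BSA. Stopped with EDTA. 1% agarose gel run at 25 V for 4 h in TAE, ethidium bromide stain, supercoiled DNA quantified by UV imaging.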

[2] = biological target: T1, DNA topoisomerase 1 (Homo sapiens) (UniProt P11387); experiment: Inhibition of recombinant human DNA topoisomerase-1-mediated relaxation of supercoiled DNA pBR322 at 20 uM after 7 hrs using ethidium bromide staining by agarose gel electrophoresis analysis
T1 sequence (whole entry): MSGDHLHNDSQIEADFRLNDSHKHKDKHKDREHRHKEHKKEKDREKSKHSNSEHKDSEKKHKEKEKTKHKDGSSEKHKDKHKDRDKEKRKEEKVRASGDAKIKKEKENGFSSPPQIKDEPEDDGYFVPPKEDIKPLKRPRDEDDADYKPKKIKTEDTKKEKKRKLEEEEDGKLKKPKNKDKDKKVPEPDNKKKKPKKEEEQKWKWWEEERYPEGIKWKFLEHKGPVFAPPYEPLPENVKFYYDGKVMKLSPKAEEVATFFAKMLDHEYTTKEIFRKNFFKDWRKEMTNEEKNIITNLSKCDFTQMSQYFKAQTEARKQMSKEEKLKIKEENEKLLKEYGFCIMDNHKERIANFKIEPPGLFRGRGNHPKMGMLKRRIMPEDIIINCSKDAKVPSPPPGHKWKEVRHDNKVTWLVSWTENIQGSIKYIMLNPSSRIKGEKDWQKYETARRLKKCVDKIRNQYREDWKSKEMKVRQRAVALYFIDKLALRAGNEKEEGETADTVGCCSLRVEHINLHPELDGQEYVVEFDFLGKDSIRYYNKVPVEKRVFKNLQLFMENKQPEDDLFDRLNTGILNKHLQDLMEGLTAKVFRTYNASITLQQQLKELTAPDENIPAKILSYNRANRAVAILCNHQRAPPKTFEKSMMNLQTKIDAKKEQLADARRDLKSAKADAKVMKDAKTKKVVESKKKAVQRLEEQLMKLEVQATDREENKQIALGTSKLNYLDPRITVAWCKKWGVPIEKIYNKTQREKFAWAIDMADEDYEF
How it was run: (§2)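 pBR322 (100 ng) incubated with recombinant human topo I (0.4 units) ± compound for 30 min at 37 °C. Buffer: 10 mM Tris-HCl pH 7.9, 150 mM NaCl, 0.1% BSA, 1 mM spermidine, 5% glycerol. Quenched with sarcosyl stop solution. 1% agarose gel run at 15 V for 7 h in TAE, ethidium bromide stain, supercoiled DNA quantified under UV.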

[3] = biological target: T1, DNA topoisomerase 1 (Homo sapiens); experiment: Inhibition of recombinant human DNA topoisomerase-1-mediated relaxation of supercoiled DNA pBR322 at 100 uM after 7 hrs using ethidium bromide staining by agarose gel electrophoresis analysis; how it was run: as §2
[4] = system: HeLa; experiment: Cell cycle arrest in human HeLa cells assessed as accumulation at sub-G0/G1 phase after 24 hrs using […] by flow cytometry analysis relative to control; format: functional, cell-based
How it was run: (§3)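 HeLa cells exposed to graded compound concentrations for 24 h, harvested by centrifugation, PBS-washed twice, fixed overnight on ice in 70% ethanol. Stained with 10 μg/mL propidium iodide plus 0.5 mg/mL RNase and 0.1% Triton X-100 in PBS, 30 min at 37 °C in the dark. Flow cytometry gates: sub-G0/G1, G0/G1, S, G2/M.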

[5] = biological target: DNA topoisomerase 2-alpha (Homo sapiens) (UniProt P11388); experiment: Inhibition of human DNA topoisomerase-2a-mediated relaxation of supercoiled DNA pBR322 at 100 uM after 4 hrs using ethidium bromide staining by agarose gel electrophoresis analysis; how it was run: as §1
[6] = system: HeLa; experiment: Cell cycle arrest in human HeLa cells assessed as accumulation at G2/M phase phase after 24 hrs using […] by flow cytometry analysis relative to control; format: functional, cell-based; how it was run: as §3
[7] = Cytotoxicity against human MCF10A cells after 2 days; format: cell-based, MCF-10A; conditions: Homo sapiens, MCF-10A, 48 h
How it was run: (§4)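 Cells seeded at 2-4 × 10^4 per well in medium with 10% FBS and incubated overnight at 37 °C, 5% CO2. Graded compound concentrations added on day 2. CCK-8 reagent added on day 4 for a further 4 h, absorbance read at 450 nm. IC50 from a four-parameter logistic fit; mean ± S.D. of three experiments run in triplicate.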

[8] = system: T47D; experiment: Cytotoxicity against human T47D cells after 2 days; format: functional, cell-based; conditions: Homo sapiens, T47D, 48 h; how it was run: as §4
[9] = Cytotoxicity against human HCT15 cells after 2 days; format: functional, cell-based, HCT-15; conditions: Homo sapiens, HCT-15, 48 h; how it was run: as §4
[10] = system: DU-145; experiment: Cytotoxicity against human DU145 cells after 2 days; format: functional, cell-based; conditions: Homo sapiens, DU-145, 48 h; how it was run: as §4

Sequence of DNA topoisomerase 2-alpha (Homo sapiens) (P11388 whole entry): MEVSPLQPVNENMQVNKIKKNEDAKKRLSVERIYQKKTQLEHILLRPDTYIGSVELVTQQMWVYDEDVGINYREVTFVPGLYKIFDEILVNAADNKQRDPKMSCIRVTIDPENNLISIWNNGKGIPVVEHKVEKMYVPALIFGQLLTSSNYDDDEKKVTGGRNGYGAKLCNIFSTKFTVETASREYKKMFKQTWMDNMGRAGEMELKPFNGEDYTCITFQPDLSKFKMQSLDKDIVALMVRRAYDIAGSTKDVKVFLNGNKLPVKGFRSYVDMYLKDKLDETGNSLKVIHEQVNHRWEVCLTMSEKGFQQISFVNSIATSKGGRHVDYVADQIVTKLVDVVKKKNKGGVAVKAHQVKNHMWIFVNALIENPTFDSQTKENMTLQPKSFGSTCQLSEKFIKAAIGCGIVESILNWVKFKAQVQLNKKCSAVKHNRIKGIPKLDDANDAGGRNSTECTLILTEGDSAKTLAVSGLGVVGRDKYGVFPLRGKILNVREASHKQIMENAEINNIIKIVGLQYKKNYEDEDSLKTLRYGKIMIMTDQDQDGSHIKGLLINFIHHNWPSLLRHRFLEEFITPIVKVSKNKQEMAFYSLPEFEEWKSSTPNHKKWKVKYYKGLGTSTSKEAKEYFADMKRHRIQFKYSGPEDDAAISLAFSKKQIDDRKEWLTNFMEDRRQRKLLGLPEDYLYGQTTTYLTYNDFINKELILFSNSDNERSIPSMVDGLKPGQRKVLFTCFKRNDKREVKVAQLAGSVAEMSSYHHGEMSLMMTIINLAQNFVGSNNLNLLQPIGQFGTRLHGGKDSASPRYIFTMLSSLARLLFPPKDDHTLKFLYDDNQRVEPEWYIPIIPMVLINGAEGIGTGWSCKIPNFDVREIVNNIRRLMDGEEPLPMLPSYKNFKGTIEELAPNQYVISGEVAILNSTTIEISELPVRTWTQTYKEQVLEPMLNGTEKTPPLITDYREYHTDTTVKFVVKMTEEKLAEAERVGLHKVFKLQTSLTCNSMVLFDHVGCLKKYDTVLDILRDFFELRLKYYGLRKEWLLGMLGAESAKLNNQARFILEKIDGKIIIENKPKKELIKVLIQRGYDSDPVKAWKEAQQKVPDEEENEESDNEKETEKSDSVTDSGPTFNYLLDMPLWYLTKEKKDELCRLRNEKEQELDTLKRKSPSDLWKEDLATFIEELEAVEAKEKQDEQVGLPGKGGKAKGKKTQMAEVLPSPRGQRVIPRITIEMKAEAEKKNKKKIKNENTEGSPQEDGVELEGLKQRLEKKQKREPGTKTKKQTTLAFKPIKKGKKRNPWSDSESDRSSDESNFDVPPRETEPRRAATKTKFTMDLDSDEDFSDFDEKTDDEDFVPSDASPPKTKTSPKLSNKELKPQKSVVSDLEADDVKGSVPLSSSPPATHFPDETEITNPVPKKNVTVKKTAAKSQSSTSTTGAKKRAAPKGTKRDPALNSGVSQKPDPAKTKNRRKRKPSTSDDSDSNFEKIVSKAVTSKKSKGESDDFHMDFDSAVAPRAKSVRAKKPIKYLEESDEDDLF

inhibition [1] | inhibition [2] | inhibition [3] | inhibition [5] | Structure (SMILES) | Activity [4] | Activity [6] | IC50 [7] [µM] | IC50 [8] [µM] | IC50 [9] [µM] | IC50 [10] [µM]
0% | 0.6% and 4.8% |  |  | c1csc(-c2cc3ccccc3c(N3CCNCC3)n2)c1 |  |  |  |  |  | 
0% | 0% | 59% and 59.6% |  | Cc1ccc2c(N3CCNCC3)nc(-c3cccs3)cc2c1 |  |  |  |  |  | 
1.1% | 0% |  |  | Cc1ccc2c(N3CCCCC3)nc(-c3cccs3)cc2c1 |  |  |  |  |  | 
0% |  | 0% | 14.6% and 22.5% | Nc1nc(-c2cccs2)cc2ccccc12 | Dose-dependent effect | Dose-dependent effect |  |  |  | 
1.1% |  | 0% | 68.9% | Cc1ccc2c(NCc3ccccc3)nc(-c3cccs3)cc2c1 |  |  | > 50 | 6.57 | 8.62 | > 50
0.5% and 1.8% |  | 0% | 42.9% and 48.1% | c1csc(-c2cc3ccccc3c(N3CCCCC3)n2)c1 |  |  |  |  |  | 
